One series has as its system hiPSC-CMs. Format: cell-based, human. Particulars: for apparent risk in this study compared with actual clinical practice: hiPSC-CMs, Torsadogenic safety margin.
For series [1] the following is noted: risk of TdP arrhythmia at clinical exposures; cited from earlier work.
The test system of series [2] is hiPSC-derived cardiomyocytes. Particulars: tested at concentrations exceeding 100 times the free Cmax; cited from earlier work.
Another series has as its system DCM and HCM hiPSC-CMs. The format is cell-based, human. Particulars: for asystole safety margin versus isogenic control: DCM RBM20 p.R634Q and PLN p.R14del, HCM MYBPC3 p.R943X and TPM1 p.K37E versus isogenic control hiPSC-CMs; for Torsadogenic safety margin in DCM and HCM hiPSC-CMs versus isogenic control: DCM and HCM lines versus HD.15S1 isogenic control. The gist of the method: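 Cells were HCM (TPM1, MYBPC3) and DCM (TNNT2, RBM20, PLN) hiPSC-CMs made by Cas9/ssODN knock-in and Sanger-verified, plus isogenic control. They were plated at 25,000/well for ≥4 days, dye-loaded with VF2.1.Cl/Hoechst for 50 min at 37°C, exposed to drug for 15 min at 37°C, and imaged at 33 Hz for 10 s. Design: 8 doses, 3 differentiation batches × 3 technical repeats. CNN arrhythmic/asystolic probability was fitted by binomial glm against log dose, with EC50 and 95% CI.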

The mark [3] stands for this setting: healthy donor hiPSC-CMs, 8 concentrations.

Turning to `CC(C)COCC(CN(Cc1ccccc1)c1ccccc1)N1CCCC1` (stereo not drawn) [bepridil, Bepridil], the “apparent risk in this study compared with actual clinical practice” value in the series with hiPSC-CMs was “appeared less”. Moreover, the “CiPA TdP risk classification” value in series [1] is reported as “high-risk”. In series [2], the “response in hiPSC-derived cardiomyocytes in previous studies” value is reported as “non-arrhythmic responses”.

With `CN(CCOc1ccc(NS(C)(=O)=O)cc1)CCc1ccc(NS(C)(=O)=O)cc1` [dofetilide, Dofetilide], in the series on DCM and HCM hiPSC-CMs, the “asystole safety margin versus isogenic control” value is “heightened propensity to cause asystole”.

For `O=C(CCCN1CC=C(n2c(=O)[nH]c3ccccc32)CC1)c1ccc(F)cc1` [droperidol, Droperidol], the “apparent risk in this study compared with actual clinical practice” value in the series with hiPSC-CMs is listed as “riskier”. Also, in the series with DCM and HCM hiPSC-CMs, the “asystole safety margin versus isogenic control” value was “heightened propensity to cause asystole”; the “Torsadogenic safety margin in DCM and HCM hiPSC-CMs versus isogenic control” value is reported as “trended towards increased risk”. Also, the “CiPA TdP risk classification” value in series [1] is given as “intermediate risk”.

As for `CCCCCCCN(CC)CCCC(O)c1ccc(NS(C)(=O)=O)cc1` (stereo not drawn) [ibutilide, Ibutilide], the “arrhythmia probability (CNN) versus dose” value in the series with hiPSC-CMs (setting [3]) was “continuous, dose-dependent increase in arrhythmia probability”. In the series with DCM and HCM hiPSC-CMs, the “asystole safety margin versus isogenic control” value was “heightened propensity to cause asystole”; the “Torsadogenic safety margin in DCM and HCM hiPSC-CMs versus isogenic control” value is on record as “trended towards increased risk”. In addition, the “CiPA TdP risk classification” value in series [1] is “high”.

With `Cc1cccc(C)c1OCC(C)N` (stereo not drawn) [mexiletine, Mexiletine], the “apparent risk in this study compared with actual clinical practice” value in the series on hiPSC-CMs is on record as “riskier”. In series [1], the “CiPA TdP risk classification” value is recorded as “low-no risk”.

With `COC(=O)C1=C(C)NC(C)=C(C(=O)OC)C1c1ccccc1[N+](=O)[O-]` [nifedipine, Nifedipine], the “asystole (probability of asystole class, CNN) versus dose” value with hiPSC-CMs (setting [3]) is listed as “dose-dependent induction of asystole”.

As to `Cc1nccn1CC1CCc2c(c3ccccc3n2C)C1=O` (stereo not drawn) [ondansetron, Ondansetron], the “CiPA TdP risk classification” value in series [1] was “intermediate”.

Turning to `COc1ccccc1OCC(O)CN1CCN(CC(=O)Nc2c(C)cccc2C)CC1` (stereo not drawn) [ranolazine, Ranolazine], the “apparent risk in this study compared with actual clinical practice” value with hiPSC-CMs is on record as “riskier”. For the same compound, the “CiPA TdP risk classification” value in series [1] is on record as “low-no risk”.
